Published values of several laboratories.
Compare with care: the assays were run in different laboratories.
Target: MAP kinase-interacting serine/threonine-protein kinase 1 (MKNK1, Homo sapiens, UniProt Q9BUB5)

CO[C@@H]1[C@H](N(C)C(=O)c2ccccc2)C[C@H]2O[C@]1(C)n1c3ccccc3c3c4c(c5c6ccccc6n2c5c31)C(=O)NC4 — inhibition (enzyme activity, inhibitor; 1 µM): 20%
CC(C)S(=O)(=O)c1ccc2nccc(Nc3ccc4sc(C5CCCC5)nc4c3)c2c1 — activity vs control (enzyme activity, inhibitor; 1 µM): 106%
C#Cc1cc(-c2cc(Nc3nc(N[C@@H](C)c4ccc(F)cn4)ncc3Cl)n[nH]2)ccc1C=O — inhibition (enzyme activity, inhibitor; 0.2 µM): 9.43%
C1=C/COCc2cc(ccc2OCCN2CCCC2)Nc2nccc(n2)-c2cccc(c2)COC/1 — remaining binding (binding; 0.1 µM): 78%
COc1ccc2oc(-c3ccc4nc(N)oc4c3)c/c(=N\c3ccccc3NC(=O)CCN)c2c1 — remaining binding (binding; 1 µM): 107%
CC#CC(=O)N1CCC[C@H]1c1nc(-c2ccc(C(=O)Nc3ccccn3)cc2)c2c(N)nccn12 — inhibition (enzyme activity, inhibitor; 1 µM): 0%
C#Cc1cnc(Nc2ccnc(CO)c2)nc1Nc1ccccc1S(C)(=O)=NC#N (centres unmarked) — remaining signal (cell-free assay; 1 µM): 100%
Cc1ccc(NC(=O)c2ccnc(C(F)(F)F)c2)cc1-c1cc(OCCO)nc(N2CCOCC2)c1 — remaining binding (binding, competition with immobilised ligand; 1 µM): 85%
N#Cc1ccc(NC(=O)Nc2ccccc2)cc1 — remaining binding (cell-free assay, competition with immobilised ligand; 25 µM): 75%
CN1CCN(C(=O)c2ccc(NC(=O)Nc3ccc(N(C)c4ccnc(Nc5ccc(CS(C)(=O)=O)cc5)n4)cc3)cc2)CC1 — remaining binding (binding, competition with immobilised ligand; 1 µM): 65%
CCCCC(=O)Nc1ccc(-c2ccc3ncn(CCC)c(=O)c3c2)cn1 — remaining binding (binding, competition with immobilised ligand; 0.5 µM): 100%
